Assay results published in ChEMBL document CHEMBL2424590, “4-[18F]Fluoro-m-hydroxyphenethylguanidine: a radiopharmaceutical for quantifying regional cardiac sympathetic nerve density with positron emission tomography” (J Med Chem, 2013).

Assays:
[1] = Drug uptake in rhesus macaque monkey myocardium at 0.1 mCi by Patlak plot analysis; assay type: ADME, tissue-based, Macaca mulatta; conditions: in vivo
Outline: (§1)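 Same monkey for all studies. Desipramine (0.010, 0.0316, 0.10 or 1.0 mg/kg; n = 1 each) in 2.0 mL saline infused i.v. over 20 min, with tracer injected 10 min after the infusion ended; 4 control studies. ROIs on myocardium and basal LV blood pool drawn on summed final four frames. Cp(t) derived from Cwb(t) × intact fraction × Cp/Cwb. Ki from compartmental modelling and Kp as Patlak slope, fitted against DMI dose to a variable-slope sigmoidal model.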

Bone [2] = test: Biodistribution in Sprague-Dawley rat bone at 20 to 120 uCi, iv after 120 mins by gamma counting analysis; assay type: ADME, organism-based, Bone element; conditions: in vivo, 2 h
Outline: (§2)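 Sprague-Dawley rats (280–330 g), 2 male and 2 female per time point (5, 30, 60, 120 min), under light isoflurane, received a tail-vein bolus of 20–120 μCi tracer in 0.05–0.10 mL isotonic 60 mM sodium phosphate, pH 5.4. Tissues were weighed and gamma-counted. Decay-corrected dpm/g was normalized to injected dpm per kg body weight (%ID·kg/g).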

Muscle tissue = test: Biodistribution in Sprague-Dawley rat muscle at 20 to 120 uCi, iv after 120 mins by gamma counting analysis; assay type: ADME, organism-based; conditions: in vivo, 2 h; outline: as §2
Testes [3] = test: Biodistribution in Sprague-Dawley rat testes at 20 to 120 uCi, iv after 120 mins by gamma counting analysis; assay type: ADME, organism-based, Testis; conditions: in vivo, 2 h
Outline: (§3)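 Male and female rats (2 per sex per time point, 280–330 g) under light isoflurane given tail-vein bolus of 20–120 μCi tracer in 0.05–0.10 mL isotonic 60 mM sodium phosphate, pH 5.4. Tissues sampled at 5, 30, 60 or 120 min, weighed and gamma-counted. Decay-corrected dpm per gram normalised to injected dpm and body weight, given as %ID·kg/g.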

Rattus norvegicus [4] = test: Biodistribution in Sprague-Dawley rat stomach at 20 to 120 uCi, iv after 120 mins by gamma counting analysis; assay type: ADME, organism-based; conditions: in vivo, 2 h; outline: as §3
Kidney [5] = test: Biodistribution in Sprague-Dawley rat kidney at 20 to 120 uCi, iv after 120 mins by gamma counting analysis; assay type: ADME, organism-based; conditions: in vivo, 2 h; outline: as §2
Spleen [6] = test: Biodistribution in Sprague-Dawley rat spleen at 20 to 120 uCi, iv after 120 mins by gamma counting analysis; assay type: ADME, organism-based; conditions: in vivo, 2 h; outline: as §2
Rattus norvegicus [7] = test: Biodistribution in Sprague-Dawley rat eyeballs at 20 to 120 uCi, iv after 120 mins by gamma counting analysis; assay type: ADME, organism-based, Eyeball of camera-type eye; conditions: in vivo, 2 h; outline: as §2
Ovary [8] = test: Biodistribution in Sprague-Dawley rat ovary at 20 to 120 uCi, iv after 60 mins by gamma counting analysis; assay type: ADME, organism-based, Female gonad; conditions: in vivo, 1 h
Outline: as §2, with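 “g)” for “g), 2 male and 2 female per time point (5, 30, 60, 120 min),”, “isoflurane” for “isoflurane,”, “Sampling was at 5, 30, 60 or 120 min. […]” for “Tissues”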

Spleen [9] = test: Biodistribution in Sprague-Dawley rat spleen at 20 to 120 uCi, iv after 60 mins by gamma counting analysis; assay type: ADME, organism-based; conditions: in vivo, 1 h; outline: as §3
Pancreas [10] = test: Biodistribution in Sprague-Dawley rat pancreas at 20 to 120 uCi, iv after 60 mins by gamma counting analysis; assay type: ADME, organism-based; conditions: in vivo, 1 h; outline: as §2
Lung [11] = test: Biodistribution in Sprague-Dawley rat lung at 20 to 120 uCi, iv after 60 mins by gamma counting analysis; assay type: ADME, organism-based; conditions: in vivo, 1 h; outline: as §2
Brain [12] = test: Biodistribution in Sprague-Dawley rat brain at 20 to 120 uCi, iv after 60 mins by gamma counting analysis; assay type: ADME, organism-based; conditions: in vivo, 1 h; outline: as §2
Bone [13] = test: Biodistribution in Sprague-Dawley rat bone at 20 to 120 uCi, iv after 30 mins by gamma counting analysis; assay type: ADME, organism-based, Bone element; conditions: in vivo, 0.5 h; outline: as §2
Ovary [14] = test: Biodistribution in Sprague-Dawley rat ovary at 20 to 120 uCi, iv after 30 mins by gamma counting analysis; assay type: ADME, organism-based, Female gonad; conditions: in vivo, 0.5 h
Outline: as §2, with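 “g)” for “g), 2 male and 2 female per time point (5, 30, 60, 120 min),”, “isoflurane” for “isoflurane,”, “Sampling was at 5, 30, 60 or 120 min. […]” for “Tissues”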

Rattus norvegicus [15] = test: Biodistribution in Sprague-Dawley rat stomach at 20 to 120 uCi, iv after 30 mins by gamma counting analysis; assay type: ADME, organism-based; conditions: in vivo, 0.5 h; outline: as §3
Pancreas [16] = test: Biodistribution in Sprague-Dawley rat pancreas at 20 to 120 uCi, iv after 30 mins by gamma counting analysis; assay type: ADME, organism-based; conditions: in vivo, 0.5 h; outline: as §2
Lung [17] = test: Biodistribution in Sprague-Dawley rat lung at 20 to 120 uCi, iv after 30 mins by gamma counting analysis; assay type: ADME, organism-based; conditions: in vivo, 0.5 h; outline: as §2
Brain [18] = test: Biodistribution in Sprague-Dawley rat brain at 20 to 120 uCi, iv after 30 mins by gamma counting analysis; assay type: ADME, organism-based; conditions: in vivo, 0.5 h; outline: as §2
Testes [19] = test: Biodistribution in Sprague-Dawley rat testes at 20 to 120 uCi, iv after 5 mins by gamma counting analysis; assay type: ADME, organism-based, Testis; conditions: in vivo; outline: as §3
Rattus norvegicus [20] = test: Biodistribution in Sprague-Dawley rat uterus at 20 to 120 uCi, iv after 5 mins by gamma counting analysis; assay type: ADME, organism-based; conditions: in vivo; outline: as §3
Kidney [21] = test: Biodistribution in Sprague-Dawley rat kidney at 20 to 120 uCi, iv after 5 mins by gamma counting analysis; assay type: ADME, organism-based; conditions: in vivo; outline: as §2
Adrenal = test: Biodistribution in Sprague-Dawley rat adrenal at 20 to 120 uCi, iv after 5 mins by gamma counting analysis; assay type: ADME, organism-based, Adrenal tissue; conditions: in vivo; outline: as §2
Heart = test: Biodistribution in Sprague-Dawley rat heart at 20 to 120 uCi, iv after 5 mins by gamma counting analysis; assay type: ADME, organism-based; conditions: in vivo; outline: as §2
Rattus norvegicus [22] = test: Biodistribution in Sprague-Dawley rat eyeballs at 20 to 120 uCi, iv after 5 mins by gamma counting analysis; assay type: ADME, organism-based, Eyeball of camera-type eye; conditions: in vivo; outline: as §2
[23] = Drug uptake in rhesus macaque monkey cortex 5 to 6 mCi, iv after 90 mins by PET analysis; assay type: ADME, organism-based, Macaca mulatta; conditions: in vivo, 1.5 h
[24] = Drug uptake in rhesus macaque monkey adrenal glands 5 to 6 mCi, iv after 90 mins by PET analysis; assay type: ADME, organism-based, Macaca mulatta, Adrenal gland; conditions: in vivo, 1.5 h
[25] = Drug metabolism in rhesus macaque monkey spinal column assessed as fluorine-18 level at 5 to 6 mCi, iv after 90 mins by sagittal PET analysis; assay type: ADME, organism-based, Macaca mulatta; conditions: in vivo, 1.5 h
[26] = Half life in rhesus macaque monkey plasma at 5 to 6 mCi, iv by RP-HPLC analysis; assay type: ADME, organism-based, Macaca mulatta
Outline: (§4)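 Six venous samples (1.5–2.0 mL; typically 1, 2, 4, 10, 30, 60 min) drawn during the monkey PET scan into heparin and centrifuged 1 min at 12000 × g. Plasma deproteinised with HClO₄ (final 0.4 N), spun, neutralised with KOH to pH 7.0–7.5 and filtered twice (0.22 μm). Analysed by reverse-phase HPLC (10% EtOH in 60 mM NaH₂PO₄, pH 5.4, 1.0 mL/min) with NaI(Tl) radiodetection. Decay-corrected intact fraction per sample; T1/2 is the time at which 50% of plasma activity is metabolite.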

Plasma = test: Metabolic stability in rhesus macaque monkey plasma assessed as retention time at 5 to 6 mCi, iv by RP-HPLC analysis; assay type: ADME, organism-based, Macaca mulatta; conditions: in vivo; outline: as §4
[27] = Drug uptake in rhesus macaque monkey heart at 5 to 6 mCi, iv after 90 mins by PET analysis in presence of 0.010 mg/kg to 1 mg/kg desipramine; assay type: ADME, organism-based, Macaca mulatta; conditions: in vivo, 1.5 h; outline: as §1
Nucleic Acid = test: Ratio of drug level in heart to liver in rhesus macaque monkey at 5 to 6 mCi, iv after 90 mins by PET analysis; assay type: ADME, organism-based, Macaca mulatta; conditions: in vivo, 1.5 h
[28] = Drug uptake in rhesus macaque monkey liver at 5 to 6 mCi, iv after 90 mins by PET analysis; assay type: ADME, organism-based, Macaca mulatta; conditions: in vivo, 1.5 h

Kp [1]: 0.302 mL/min/g
Drug uptake (Bone [2]): 0.016 % ID/g
Drug uptake (Muscle tissue): 0.015 % ID/g
Drug uptake (Testes [3]): 0.004 %IDKg/g
Drug uptake (Rattus norvegicus [4]): 0.089 %IDKg/g
Drug uptake (Kidney [5]): 0.078 %IDKg/g
Drug uptake (Spleen [6]): 0.235 %IDKg/g
Drug uptake (Rattus norvegicus [7]): 0.026 %IDKg/g
Drug uptake (Ovary [8]): 0.142 %IDKg/g
Drug uptake (Spleen [9]): 0.253 %IDKg/g
Drug uptake (Pancreas [10]): 0.172 %IDKg/g
Drug uptake (Lung [11]): 0.091 %IDKg/g
Drug uptake (Brain [12]): 0.002 %IDKg/g
Drug uptake (Bone [13]): 0.039 %ID·kg/g
Drug uptake (Ovary [14]): 0.171 %IDKg/g
Drug uptake (Rattus norvegicus [15]): 0.11 %IDKg/g
Drug uptake (Pancreas [16]): 0.145 %IDKg/g
Drug uptake (Lung [17]): 0.136 %IDKg/g
Drug uptake (Brain [18]): 0.003 %IDKg/g
Drug uptake (Testes [19]): 0.018 %IDKg/g
Drug uptake (Rattus norvegicus [20]): 0.268 %IDKg/g
Drug uptake (Kidney [21]): 1.398 %IDKg/g
Drug uptake (Adrenal): 0.203 %IDKg/g
Drug uptake (Heart): 0.746 %IDKg/g
Drug uptake (Rattus norvegicus [22]): 0.039 %IDKg/g
Drug uptake [23]: Active
Drug uptake [24]: Active
Drug metabolism [25]: Active
half-life [26]: 2.5 min
Retention_time (Plasma): 11.4 min
Drug uptake [27]: Not Active
Ratio (Nucleic Acid): 2.5
Drug uptake [28]: Not Active
Structure (SMILES): N=C(N)NCCc1ccc([18F])c(O)c1
